Measured values published in ChEMBL document CHEMBL4725317 (Bioorg Med Chem Lett, 2020).
Activity calls are given as the source filed them. The rule behind the calls is not given here.

Experiments:
[1] = Stability of compound in human liver microsomes assessed as parent compound remaining at 1 uM measured at 10 mins in presence of NADPH; type: ADME, Microsome; conditions: liver microsomes, read-out: Stabilty
Procedure, shortened: (§1)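 Test compound at 1 μM with human, mouse or rat liver microsomes (0.5 mg/ml protein) plus NADPH cofactor; final solvents 0.01% DMSO, 0.05% acetonitrile; percent parent remaining at 10 min. Verapamil, cerivastatin and warfarin as positive controls. SD given when multiple batches were tested.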

[2] = In vivo inhibition of SGLT1/2 in overnight fasted Sprague-Dawley rat assessed as amount of urinary glucose excretion assessed per 4 hrs at 1 mg/kg, po; type: functional
Procedure, shortened: (§2)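 Overnight-fasted SD rats dosed orally at 1 or 10 mg/kg in 0.5% Methocel (vehicle controls) 60 min before oral glucose challenge. […] N=8 per group; mean ± SEM; one-way ANOVA-Dunnett.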

[3] = AUC (0 to infinity) in Sprague-Dawley rat at 2 mg/kg, iv or 10 mg/kg, po; type: ADME, organism-based; set-up: dose 10 mg/kg; conditions: in vivo
Procedure, shortened: (§3)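 Male Sprague Dawley rats dosed 2 mg/kg IV (vehicle 20% HPbCD) or 10 mg/kg PO (vehicle 0.5% Methocel); pharmacokinetic parameters derived from plasma exposure.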

[4] = Cmax in Sprague-Dawley rat at 2 mg/kg, iv or 10 mg/kg, po; type: ADME, organism-based; set-up: dose 10 mg/kg; conditions: in vivo; procedure, shortened: as §3
[5] = system: Rattus norvegicus; assay: In vivo inhibition of SGLT1/2 in overnight fasted po dosed Sprague-Dawley rat assessed as reduction in blood glucose by OGTT; type: functional, organism-based; conditions: dose mg/kg 1-10
[6] = system: Rattus norvegicus; assay: Hypoglycemic activity in overnight fasted Sprague-Dawley rat assessed as percent reduction in blood glucose AUC at 10 mg/kg, po measured after 4 hrs post glucose challenge by OGTT relative to control; type: functional; set-up: scale not given: the % may be the effect or the level left; procedure, shortened: as §2
[7] = Stability of compound in rat liver microsomes assessed as parent compound remaining at 1 uM measured at 10 mins in presence of NADPH; type: ADME, Microsome; conditions: liver microsomes, read-out: Stabilty; procedure, shortened: as §1
[8] = system: Rattus norvegicus; assay: Hypoglycemic activity in overnight fasted Sprague-Dawley rat assessed as percent reduction in blood glucose AUC at 1 mg/kg, po measured after 4 hrs post glucose challenge by OGTT relative to control; type: functional; set-up: scale not given: the % may be the effect or the level left; procedure, shortened: as §2
[9] = Stability of compound in mouse liver microsomes assessed as parent compound remaining at 1 uM measured at 10 mins in presence of NADPH; type: ADME, Microsome; conditions: read-out: Stabilty; procedure, shortened: as §1
[10] = Clearance in Sprague-Dawley rat at 2 mg/kg, iv or 10 mg/kg, po; type: ADME, organism-based; conditions: in vivo; procedure, shortened: as §3
[11] = Volume of distribution at steady state in Sprague-Dawley rat at 2 mg/kg, iv or 10 mg/kg, po; type: ADME, organism-based; conditions: in vivo, read-out: Vdss; procedure, shortened: as §3
[12] = Oral bioavailability in Sprague-Dawley rat at 10 mg/kg; type: ADME, organism-based; conditions: in vivo; procedure, shortened: as §3
[13] = Tmax in Sprague-Dawley rat at 2 mg/kg, iv or 10 mg/kg, po; type: ADME, organism-based; conditions: in vivo; procedure, shortened: as §3
[14] = Half life in Sprague-Dawley rat at 2 mg/kg, iv; type: ADME, organism-based; conditions: in vivo; procedure, shortened: as §3
[15] = system: Rattus norvegicus; assay: Hypoglycemic activity in overnight fasted po dosed Sprague-Dawley rat assessed as reduction in blood glucose AUC treated 60 mins prior to glucose challenge and measured up to 120 mins by OGTT; type: functional, organism-based; conditions: dose mg/kg 1-10, time 60.0 min
[16] = system: Mus musculus; assay: Antihyperglycemic activity in db/db mouse assessed as decrease in blood glucose level at 10 mg/kg, po administered as single dose measured up to 24 hrs; type: functional, organism-based; conditions: time hrs <=24
Procedure, shortened: (§4)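 Male db/db mice given a single oral 10 mg/kg dose or vehicle; fed blood glucose followed up to 24 h and 24-h urinary glucose excretion collected. Mean ± SE versus vehicle controls.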

[17] = Clearance in C57BL mouse at 5 mg/kg, iv or 20 mg/kg, po; type: ADME, organism-based; conditions: in vivo
Procedure, shortened: (§5)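 Male C57 black mice given 5 mg/kg IV in 20% HPbCD or 20 mg/kg PO in 0.5% Methocel; plasma pharmacokinetic parameters derived from these dosings.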

[18] = Half life in C57BL mouse at 5 mg/kg, iv; type: ADME, organism-based; conditions: in vivo; procedure, shortened: as §5
[19] = In vivo inhibition of SGLT1/2 in overnight fasted Sprague-Dawley rat assessed as amount of urinary glucose excretion assessed per 4 hrs at 10 mg/kg, po; type: functional; procedure, shortened: as §2
[20] = system: Rattus norvegicus; assay: Hypoglycemic activity in overnight fasted po dosed Sprague-Dawley rat assessed as reduction in blood glucose treated 60 mins prior to glucose challenge by OGTT; type: functional, organism-based; conditions: dose mg/kg 1-10, time 60.0 min
[21] = AUC (0 to infinity) in C57BL mouse at 5 mg/kg, iv or 20 mg/kg, po; type: ADME, organism-based; set-up: dose 20 mg/kg; conditions: in vivo; procedure, shortened: as §5
[22] = Volume of distribution at steady state in C57BL mouse at 5 mg/kg, iv or 20 mg/kg, po; type: ADME, organism-based; conditions: in vivo, read-out: Vdss; procedure, shortened: as §5
[23] = system: Mus musculus; assay: Antihyperglycemic activity in db/db mouse assessed as increase in urinary glucose excretion at 10 mg/kg, po administered as single dose measured up to 24 hrs; type: functional, organism-based; conditions: time hrs <=24; procedure, shortened: as §4
[24] = Oral bioavailability in C57BL mouse at 20 mg/kg; type: ADME, organism-based; conditions: in vivo; procedure, shortened: as §5
[25] = Cmax in C57BL mouse at 5 mg/kg, iv or 20 mg/kg, po; type: ADME, organism-based; set-up: dose 20 mg/kg; conditions: in vivo; procedure, shortened: as §5
[26] = Tmax in C57BL mouse at 5 mg/kg, iv or 20 mg/kg, po; type: ADME, organism-based; conditions: in vivo; procedure, shortened: as §5
[27] = target: T1, Sodium/glucose cotransporter 2 (Homo sapiens) (UniProt P31639); assay: Inhibition of human SGLT2 expressed in CHO cells assessed as reduction in [14C]-methyl-alpha -D-glucopyranoside accumulation at 0.3 uM relative to control; type: cell-based
T1 sequence (whole entry): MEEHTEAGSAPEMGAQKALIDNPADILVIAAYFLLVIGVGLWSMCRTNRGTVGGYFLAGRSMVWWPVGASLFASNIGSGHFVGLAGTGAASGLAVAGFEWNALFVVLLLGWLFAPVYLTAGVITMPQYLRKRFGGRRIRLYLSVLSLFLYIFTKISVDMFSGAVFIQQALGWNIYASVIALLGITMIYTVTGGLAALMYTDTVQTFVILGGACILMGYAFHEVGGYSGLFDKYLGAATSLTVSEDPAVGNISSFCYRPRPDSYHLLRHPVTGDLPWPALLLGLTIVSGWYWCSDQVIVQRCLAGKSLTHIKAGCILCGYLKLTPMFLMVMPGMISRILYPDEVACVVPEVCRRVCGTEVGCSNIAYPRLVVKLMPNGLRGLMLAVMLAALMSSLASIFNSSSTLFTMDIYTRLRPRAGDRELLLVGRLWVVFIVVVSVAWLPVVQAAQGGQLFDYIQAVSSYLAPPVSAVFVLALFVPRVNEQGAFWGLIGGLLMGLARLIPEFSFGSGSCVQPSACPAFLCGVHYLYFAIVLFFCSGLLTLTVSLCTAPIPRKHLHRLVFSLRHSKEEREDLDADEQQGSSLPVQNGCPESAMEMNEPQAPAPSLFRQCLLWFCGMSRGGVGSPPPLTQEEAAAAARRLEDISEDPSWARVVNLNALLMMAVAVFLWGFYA
Procedure, shortened: (§6)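 CHO cells expressing human SGLT1 or SGLT2; inhibition of [14C]methyl D-glucopyranoside (AMG) accumulation measured with test compound at 0.3 μM.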

[28] = target: T2, Sodium/glucose cotransporter 1 (Homo sapiens) (UniProt P13866); assay: Inhibition of human SGLT1 expressed in CHO cells assessed as reduction in [14C]-methyl-alpha -D-glucopyranoside accumulation at 0.3 uM relative to control; type: cell-based; procedure, shortened: as §6
T2 sequence (whole entry): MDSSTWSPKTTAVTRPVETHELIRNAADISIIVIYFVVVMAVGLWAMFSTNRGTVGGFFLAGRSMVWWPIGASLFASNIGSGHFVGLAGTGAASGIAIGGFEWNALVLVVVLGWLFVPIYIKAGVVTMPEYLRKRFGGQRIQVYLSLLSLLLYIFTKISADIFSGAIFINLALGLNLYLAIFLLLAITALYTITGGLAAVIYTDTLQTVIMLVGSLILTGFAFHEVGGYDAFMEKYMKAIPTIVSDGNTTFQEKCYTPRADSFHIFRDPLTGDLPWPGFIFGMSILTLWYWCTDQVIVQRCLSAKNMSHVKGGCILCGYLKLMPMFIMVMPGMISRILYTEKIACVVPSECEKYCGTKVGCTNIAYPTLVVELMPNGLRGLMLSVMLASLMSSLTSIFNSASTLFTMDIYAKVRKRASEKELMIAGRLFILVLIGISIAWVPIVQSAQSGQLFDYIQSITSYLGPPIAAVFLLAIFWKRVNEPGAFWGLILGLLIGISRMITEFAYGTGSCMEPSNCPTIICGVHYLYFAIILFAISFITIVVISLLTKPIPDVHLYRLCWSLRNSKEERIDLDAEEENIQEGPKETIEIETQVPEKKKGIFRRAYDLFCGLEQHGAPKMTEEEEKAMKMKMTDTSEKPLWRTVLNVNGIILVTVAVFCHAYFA

remaining at 10 min, 1 µM [1] [%] | Cmax [4] [ng/mL] | remaining at 10 min, 1 µM [7] [%] | remaining at 10 min, 1 µM [9] [%] | clearance [10] [mL/min/kg] | Vd [11] [L/kg] | bioavailability [12] [%] | Tmax [13] [min] | half-life [14] [min] | Compound | other results
96 |  | 18 | 74 |  |  |  |  |  | OC[C@H]1O[C@@H](c2cc(Cc3ccc4c(c3)OCCO4)c(Cl)cc2O)[C@H](O)[C@@H](O)C1(F)F | 
100 |  | 70 | 91 |  |  |  |  |  | COc1cc(O)c([C@@H]2O[C@H](CO)C(F)(F)[C@H](O)[C@H]2O)cc1Cc1ccc2c(c1)CCO2 | 
103 | 274 | 101 | 98 | 72 | 2.41 | 21.8 | 15 | 91.2 | COc1cc(O)c([C@@H]2O[C@H](CO)[C@@](C)(F)[C@H](O)[C@H]2O)cc1Cc1ccc2c(c1)OCCO2 | 

Further lines, the molecule ahead of its results:

Compound | remaining at 10 min, 1 µM [1] [%] | Cmax [4] [ng/mL] | remaining at 10 min, 1 µM [7] [%] | remaining at 10 min, 1 µM [9] [%] | clearance [10] [mL/min/kg] | Vd [11] [L/kg] | bioavailability [12] [%] | Tmax [13] [min] | half-life [14] [min] | other results
COc1ccc(Cc2cc([C@@H]3O[C@H](CO)C(F)(F)[C@H](O)[C@H]3O)c(O)cc2Cl)cc1 | 90 | 549 | 58 | 97 | 10.9 | 1.89 | 17.4 | 25.2 | 291 | Activity [2]: 0.099 g; AUC(0-inf) [3]: 2700 ng·h/mL; inhibition [5]: Dose-dependent effect; Activity [6]: 62.8%; Activity [8]: 38.4%
C[C@]1(F)[C@H](O)[C@@H](O)[C@H](c2cc(Cc3cc4ccccc4s3)c(Cl)cc2O)O[C@@H]1CO | 89 |  | 15 | 105 |  |  |  |  |  | 
COc1cc(O)c([C@@H]2O[C@H](CO)C(F)(F)[C@H](O)[C@H]2O)cc1Cc1ccc2c(c1)CCCO2 | 95 | 258 | 57 | 85 | 75.6 | 3.85 | 22.3 | 15 | 137 | Activity [2]: 0.002 g; AUC(0-inf) [3]: 524 ng·h/mL; Activity [15]: Dose-dependent effect; inhibition [5]: Dose-dependent effect; Activity [6]: 60.7%; Activity [16]: Active; clearance [17]: 19 mL/min/kg; half-life [18]: 49.8 min; Activity [19]: 0.2 g; Activity [8]: 38.3%; Activity [20]: Dose-dependent effect; AUC(0-inf) [21]: 9160 ng·h/mL; Vd [22]: 0.96 L/kg; Activity [23]: Active; bioavailability [24]: 52.1%; Cmax [25]: 4680 ng/mL; Tmax [26]: 60 min
COc1cc(OC)c([C@@H]2O[C@H](CO)[C@@](C)(F)[C@H](O)[C@H]2O)cc1Cc1ccc2c(c1)OCCO2 |  |  |  |  |  |  |  |  |  | inhibition [27]: 59%; inhibition [28]: 25%
